In assay [1] the target is T1, Casein kinase I isoform delta (Homo sapiens, UniProt P48730). In words: Inhibition of CSNK1D (unknown origin) at 1 uM using CSNK1D/Ser/Thr 11 peptide incubated for 1 hr by FRET based Z'-LYTE assay relative to untreated control. In short, it runs like this: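 Single-point test at 1 μM ligand, in duplicate, reported as mean ± SD. Coupled-enzyme FRET readout in which a development protease cleaves only nonphosphorylated peptide. Development reagent B (1:16) then added. Coumarin/fluorescein emission ratio read after 400 nm excitation.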
Target sequence in this assay (P48730 whole entry, looked up, canonical isoform): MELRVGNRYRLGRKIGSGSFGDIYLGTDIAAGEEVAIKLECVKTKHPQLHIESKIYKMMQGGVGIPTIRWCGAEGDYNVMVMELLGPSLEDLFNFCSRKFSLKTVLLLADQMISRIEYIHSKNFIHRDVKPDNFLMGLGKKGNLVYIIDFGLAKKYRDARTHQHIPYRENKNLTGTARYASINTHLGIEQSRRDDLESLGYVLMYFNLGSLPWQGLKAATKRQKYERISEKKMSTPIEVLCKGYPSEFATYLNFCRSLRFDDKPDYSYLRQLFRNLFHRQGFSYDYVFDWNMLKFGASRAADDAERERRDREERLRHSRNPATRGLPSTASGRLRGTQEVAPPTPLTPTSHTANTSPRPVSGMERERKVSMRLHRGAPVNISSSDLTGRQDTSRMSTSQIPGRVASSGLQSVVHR

Assay [2] addresses T1, Casein kinase I isoform delta. Put plainly: Inhibition of CSNK1D (unknown origin) using CSNK1D/Ser/Thr 11 peptide incubated for 1 hr by FRET based Z'-LYTE assay. Summed up: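 Full dose–response curve used for IC50. Duplicates, averaged with SD. Protease development reagent B (1:16) then added. Phosphorylation taken from the donor coumarin/acceptor fluorescein emission ratio at 400 nm excitation.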
Target sequence in this assay (P48730 whole entry, canonical isoform): as the sequence (P48730 whole entry, looked up, canonical isoform) above

One may read the inhibition as the relative decrease from the control value, in per cent. Low values mean little suppression, high ones strong suppression. A word on the IC50: it is the point on the concentration scale where inhibition reaches its midpoint. Lower therefore signals higher potency. Regarding `CNC(=O)c1ccc2[nH]nc(-c3cccc(C(=O)NCc4cccc5ccccc45)c3)c2c1`, the inhibition in assay [1] turned out to be 80%. The same compound showed an IC50 in assay [2] of 354 nM.
As for `CNC(=O)c1ccc2[nH]nc(-c3cccc(C(=O)NCc4cnc(C)nc4N)c3)c2c1`, the inhibition in assay [1] was 92%.
As to `O=C1CCCN1Cc1nnc(-c2ccc3[nH]nc(-c4ccc(F)cc4)c3c2)[nH]1`, the inhibition in assay [1] is 25%.
Turning to `C[C@@H](NC(=O)c1ccc2[nH]nc(-c3cccc(NS(C)(=O)=O)c3)c2c1)c1ccccc1`, the inhibition in assay [1] came out at 66%. The IC50 in assay [2] was 1030 nM.
In assay [1], `CNC(=O)c1ccc2[nH]nc(-c3cccc(C(=O)Nc4cc(-c5ccccn5)n[nH]4)c3)c2c1` had an inhibition of 57%.
`CN(C)Cc1n[nH]c(-c2ccc3[nH]nc(-c4cccc(C(=O)Nc5ccc(F)cc5)c4)c3c2)n1`: the inhibition in assay [1] amounted to 99%. This compound also gave an IC50 in assay [2] of 134 nM.
For `Fc1ccc(-c2n[nH]c3ccc(-c4n[nH]c(CN5CCCC5)n4)cc23)cc1` the same measures were 53% and 848 nM.
